PGC1a acetyl up: compounds raising PGC1a acetylation signal, primary screen, PGC1a modulator project, cell-based, U2OS, AlphaScreen, signal-increasing mode. overnight. activation, % at 15.6 µM. 0.21% of 350,000 active;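 active = every replicate reaching activation of at least 50%, whatever the mean replicate activation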;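 note: hits raise the AlphaScreen acetylation signal above neutral controls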
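Incubation: overnight compound treatment, 37 °C. System: U2OS cells transduced with flag-tagged PGC1a and GCN5 acetyltransferase. Detection: AlphaScreen lysate read. Compound: single-point compound dosing.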
Starred values were filed as active, the others as inactive. The full list was thinned out, with hits kept by preference.

SMILES	PGC1a acetyl up
CC1(C)CC2(CCO1)OC(=O)CC2C(=O)Nc1cccc2ccccc12 (stereo unspecified)	71.6*
O=C(NCc1ccc2c(c1)OCO2)C1CCN(S(=O)(=O)c2cccs2)CC1	83.0*
CCOC(=O)C(=CNc1ccc(C)cc1C)C(=O)OCC	-41.5
Cc1ccc(S(=O)(=O)N(C)C[C@@H]2Oc3cc(C#Cc4ccncc4)ccc3S(=O)(=O)N([C@H](C)CO)C[C@H]2C)cc1	-41.5
CC(=O)Nc1ccc(S(=O)(=O)N2CCN(c3ccccn3)CC2)cc1	-52.8
O=Nc1c(O)c2ccccc2c2ccccc12	-44.7
O=C(Nc1ccc(C(F)(F)F)cc1)N1C[C@@H]2N[C@H](C1)C2c1ccc(/C=C/c2ccccc2)cc1 (stereo partly specified)	-73.5
CCOC(=O)c1[nH]c2ccc(OC)cc2c1NC(=O)c1ccc2c(c1)OCO2	55.1*
CC12CC(c3ccccc3O1)N(C(=O)c1ccc(Br)o1)C(=O)N2c1ccccc1 (stereo unspecified)	-44.3
O=C(c1ccccc1)C1OC1C(=O)c1ccccc1 (stereo unspecified)	76.7*
CCCCCC(=O)N/N=C/c1ccc([N+](=O)[O-])o1	105.1*
O=C(CN1CCC(N2CCCCC2)CC1)N1CCCc2ccccc21	81.5*
CC1=C(Cl)C2=NS(=O)(=O)CCN2C=C1Cl	-47.5
Cc1ccccc1NC(=O)CC1c2ccccc2CC(C)(C)N1C (stereo unspecified)	-82.6
CCN=C(N/N=C/c1ccc([N+](=O)[O-])cc1)SC	59.3*
CS(=O)(=O)N(CC(=O)N1CCN(c2ccccc2)CC1)c1cccc(Br)c1	-43.4
O=C1c2ccsc2SCCN1Cc1cccc(Cl)c1	50.3*
COc1ccccc1CNS(=O)(=O)c1cc(C)ccc1OC	-43.2
CCOC(=O)C1(Cc2cccc(F)c2)CCN(Cc2c(C)nn(CC)c2C)CC1	-48.5
CCCCSCCCNC(=O)c1cn(C)c2ccc(S(=O)(=O)N3CCCC3)cc2c1=O	-9.6
C[C@@H]1CN([C@H](C)CO)C(=O)c2cc(-c3ccccc3)cnc2O[C@H]1CN(C)C(=O)Cc1ccccn1	-51.4
CCOc1ccc(/C=C/C(=O)Oc2ccccc2)cc1	154.0*
COc1cc(C(=O)O)ccc1Cl	-48.1
COCC(=O)OCC(=O)Nc1cc(C(C)(C)C)nn1-c1ccccc1	-47.2
COc1ccc(NC(=O)C(Cl)=C(Cl)Cl)cn1	101.0*
SMILES	PGC1a acetyl up
O=C(Cn1c2ccccc2c(=O)c2ccccc21)N/N=C/c1cc([N+](=O)[O-])ccc1N1CCCCCC1	52.8*
CC(=O)N(c1cccc(C)c1)S(=O)(=O)c1ccc(Cl)cc1	-53.0
CC(C)NC(=O)NCC[C@H]1CC[C@H](NC(=O)c2ccc(F)cc2)[C@H](CO)O1	-54.5
Cc1ccccc1CS(=O)(=O)c1nnc([C@H](CC(C)C)NC(=O)OC(C)(C)C)o1	74.5*
Cc1ccc(-c2nc(NC(=O)c3nn(C)cc3[N+](=O)[O-])sc2C)cc1C	-91.2
CN(C)CCNC(=O)c1cccc2c(-c3ccc(F)c(F)c3)coc12	78.1*
O=C(Nc1cccc2c1CCCC2)c1ccccc1Br	-50.3
CC(Oc1ccc2c3c(c(=O)oc2c1)CCC3)C(=O)N[C@@H](Cc1ccccc1)C(=O)O (stereo partly specified)	-74.6
Cc1ccc(-c2cnc3c(c2)C(=O)N([C@@H](C)CO)C[C@@H](C)[C@H](CN(C)C)O3)cc1	-109.0
C[C@H]1CN([C@@H](C)CO)S(=O)(=O)c2ccc(-c3cncnc3)cc2O[C@H]1CN(C)C(=O)CN(C)C	-52.9
COc1ccc(-c2cc(C(=O)O)[nH]n2)cc1OC	-42.4
CCOC(=O)C1=CC[C@@H](c2ccc([N+](=O)[O-])cc2)N(S(=O)(=O)c2ccc(C)cc2)[C@H]1c1ccccc1	56.6*
O=P(COCCOCCOCCOCP(=O)(c1ccccc1)c1ccccc1)(c1ccccc1)c1ccccc1	-44.3
Cc1ccc(NC(=O)COC(=O)COc2ccc(Cl)cc2)c([N+](=O)[O-])c1	-40.4
O=C1c2ccccc2C(=O)c2c1oc(C(F)(F)F)c2C(=O)c1ccccc1	-45.0
Cc1ccc(Cn2ccc(NC(=O)c3nn(C)cc3[N+](=O)[O-])n2)cc1	144.8*
N#Cc1ccc(Oc2cccnc2)cc1C#N	52.7*
CCOC(=O)c1c(CN2CCN(CC#N)CC2)n(C)c2cc(Br)c(OC)cc12	68.5*
CC(C)(C)NC(=O)Cn1nnc(-c2ccc(OCc3c(F)cccc3Cl)cc2)n1	65.6*
COc1ccccc1C#Cc1ccc2c(c1)O[C@@H](CN(C)Cc1cccnc1)[C@H](C)CN([C@@H](C)CO)S2(=O)=O	-44.4
COc1ccccc1C1c2c(C)nn(-c3ccccc3)c2NC(=O)C1NC(=O)c1ccccc1 (stereo unspecified)	-48.5
N#C/C(=C/c1ccc(OCc2ccc(C(=O)O)cc2)c(Br)c1)c1cccc(F)c1	-96.1
COc1ccc(/C=N/Nc2nc3ccccc3[nH]2)c(OC)c1OC	-50.3
Nc1[nH]ncc1N=Nc1ccc(Cl)cc1	65.3*
COc1ccc(-n2c(=O)c3c4c(sc3n3c(=S)[nH]nc23)CCC4)cc1	234.3*
SMILES	PGC1a acetyl up
O=c1oc(-c2ccccc2)cc(Cl)c1Cl	115.0*
COc1cc(CNC(=O)c2cc(-c3cc(C)cc(F)c3)n[nH]2)cc(OC)c1	-45.2
CCOC(=O)c1c(NC(=O)c2ccoc2C)sc2c1CCC2	-57.4
O=C(COC(=O)c1ccccc1C(=O)c1ccc(Cl)c([N+](=O)[O-])c1)NC1CCCCCC1	160.2*
CCCOc1ccccc1-n1sc2c(c1=S)-c1cc(OC)cc3c1N(C(=O)C3=O)C2(C)C	-49.0
Cc1ccc(S(=O)(=O)N(C)C[C@H]2Oc3cc(C#Cc4ccncc4)ccc3S(=O)(=O)N([C@H](C)CO)C[C@H]2C)cc1	-44.4
c1ccc(CNc2ncnc3nc[nH]c23)cc1	-45.2
Cc1cccc(-c2nsc(SCC(=O)N3CCCC3)n2)c1	-95.5
N#Cc1cccc(-c2ccc(C3[C@@H]4CN(Cc5ccccc5F)C[C@H]3N4)cc2)c1 (stereo partly specified)	-47.6
CCS(=O)(=O)N[C@H]1C=C[C@H](CC(=O)N2CCCCC2)O[C@H]1CO	-42.8
CO[C@@H]1CN(C)C(=O)c2ccc(NC(C)=O)cc2OC[C@@H](C)N(C(=O)Cc2cccnc2)C[C@@H]1C	-46.9
O=[N+]([O-])c1ccc(N2CCN(CC3CCCCC3)CC2)cc1	63.2*
CCOc1ccccc1OCCn1nnc2ccccc21	53.2*
COC(=O)C1=CN(Cc2ccc(OC)c(OC)c2)C=C(C(=O)OC)C1c1cccc(O)c1	-74.2
C[C@@H]1CN([C@H](C)CO)C(=O)Cc2cc(NC(=O)Nc3ccccc3)ccc2O[C@H]1CN(C)Cc1ccccc1	-61.1
O=C(Cn1cc(C(=O)c2cccs2)c2ccccc21)NCC1CCCO1 (stereo unspecified)	85.7*
Cc1cc(=O)[nH]c(SCC(=O)N2CCc3ccccc3C2)n1	-51.8
CC(C)c1ccc(NC(=O)c2ccc3c(c2)CCN3S(C)(=O)=O)cc1	-81.9
Cc1cc(C)c2nc(N3CCCC(C(=O)N4CCC(C(N)=O)CC4)C3)sc2c1 (stereo unspecified)	-40.0
Cc1ccc(NC(=O)C2C(c3ccccc3)C2(Cl)Cl)c(C)c1 (stereo unspecified)	-70.6
OC[C@@H]1[C@H](c2ccc(C#CC3CCCC3)cc2)[C@H]2CN(CCC(F)(F)F)CCCCN12	-80.5
Cc1ccccc1-c1ccc2c(c1)O[C@H](CN(C)Cc1ccncc1)[C@@H](C)CN([C@@H](C)CO)S2(=O)=O	57.3*

Screening data: PubChem, Broad Institute
